The source of these data is ChEMBL document CHEMBL3045897, “Bioactivity of compounds from Acmella oleracea against Tuta absoluta (Meyrick) (Lepidoptera: Gelechiidae) and selectivity to two non-target species” (Pest Manag Sci, 2012).

In series [1] the test system is Tuta absoluta. Description: Contact toxicity against second-instar larvae of Tuta absoluta assessed as mortality after 24 hr. Format: functional. The procedure, abridged:
(§1)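 Topical application of 0.5 µL test solution in acetone per insect; controls got 0.5 µL acetone alone. Insects were held singly with food in small petri dishes at 25 ± 0.5 °C, 75±5% RH and a 12 h photoperiod. Mortality (dead or motionless insects) was scored at 24 h.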

Another series concerns Tetragonisca angustula. Description: Contact toxicity against adult Tetragonisca angustula assessed as mortality after 24 hr. Type of series: organism-based. Particulars: in vivo, topical_or_ocular. In short, it runs like this:
as §1

A further series has as its system Solenopsis saevissima. Description: Contact toxicity against adult Solenopsis saevissima assessed as mortality after 24 hr. Format: organism-based. Particulars: in vivo, topical_or_ocular. In short, it runs like this:
as §1

Series [2] in a line: Selectivity ratio of LD50 for adult Tetragonisca angustula to LD50 for second-instar larvae of Tuta absoluta. In short, it runs like this:
(§2)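 Test solutions in acetone were applied topically at 0.5 µL per insect, with acetone alone as control. Insects were then held individually in petri dishes with food at 25 ± 0.5 °C, 75±5% RH and a 12 h photoperiod. Mortality (dead or motionless) was scored at 24 h. LD50 values came from probit analysis of dose–mortality data for each species, and SLR50 was computed from these LD50 values.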

The nature of series [3]: Contact toxicity against adult Tetragonisca angustula assessed as mortality at contact LD80 for second-instar larvae of Tuta absoluta measured after 24 hr. Format: organism-based. The conditions noted are these: in vivo, topical or ocular.
Series [4] in a line: Contact toxicity against adult Solenopsis saevissima assessed as mortality at contact LD80 for second-instar larvae of Tuta absoluta measured after 24 hr. Particulars: in vivo, topical or ocular. Type of series: organism-based.
Series [5] in a line: Selectivity ratio of LD50 for adult Solenopsis saevissima to LD50 for second-instar larvae of Tuta absoluta. In short, it runs like this:
as §2

Series [6] concerns Tuta absoluta. Description: Ratio of permethrin LD50 to compound LD50 for second-instar larvae of Tuta absoluta assessed as mortality after 24 hr. Type of series: functional.

Usually mortality stands for the share of the test organisms that died.

Regarding `CC1(C)C(C=C(Cl)Cl)C1C(=O)OCc1cccc(Oc2ccccc2)c1` (stereo not drawn) [PERMETHRIN], the LD50 in the series on Tuta absoluta [1] worked out at 0.71 µg/mg; in the series with Tetragonisca angustula it was 0.0003 µg/mg; in the series with Solenopsis saevissima, 0.046 µg/mg. In addition, the LD80 in the series with Tuta absoluta [1] stood at 2.57 µg/mg; with Tetragonisca angustula it was 0.002 µg/mg; in the series on Solenopsis saevissima, 1.458 µg/mg. The Ratio in series [2] was determined as 0.065; in series [5] it was 0.00042. In addition, the mortality at 24 h in series [3] and in series [4] was 100% in each case.

Turning to `C#CC#CCCCC/C=C/C(=O)NCC(C)C`, the figures for the LD80 with Tetragonisca angustula and with Solenopsis saevissima were 2.02 µg/mg and 2.22 µg/mg, respectively.

For `C/C=C/C=C\CC/C=C/C(=O)NCC(C)C` [Spilanthol], the values for the LD50 with Tuta absoluta [1], in the series on Tetragonisca angustula and in the series with Solenopsis saevissima were 0.13 µg/mg, 0.35 µg/mg and 0.18 µg/mg, respectively. Also, the LD80 turned out to be 0.56 µg/mg in the series on Tuta absoluta [1], 0.81 µg/mg in the series with Tetragonisca angustula and 1.12 µg/mg in the series with Solenopsis saevissima. Besides, the Ratio in series [2] is 2.69; with Tuta absoluta [6], 5; in series [5] it was 1.38. Also, the mortality at 24 h in series [3] worked out at 58%; in series [4], 68%.

On to `C#CC#CCCCC/C=C/C(=O)NC[C@H](C)CC`, for which the results for the LD50 in the series with Tuta absoluta [1], in the series with Tetragonisca angustula and in the series with Solenopsis saevissima were 0.81 µg/mg, 1.1 µg/mg and 1.33 µg/mg, respectively. In addition, the LD80 stood at 1.76 µg/mg in the series with Tuta absoluta [1], 2.26 µg/mg in the series on Tetragonisca angustula and 4.4 µg/mg in the series with Solenopsis saevissima. Besides, the results for the Ratio in series [2] and in series [5] were 1.35 and 1.64, respectively. The mortality at 24 h in series [3] turned out to be 59%; in series [4], 55%.
